Source: PMC9323481 (Diabetes, Obesity & Metabolism, 2022)

Key:
Format in all cases: in vivo, human
[1] = tested on: patients with type 2 diabetes and CKD; test: Fasting plasma glucose and HbA1c; conditions: s.c. once daily, 50-300 μg; for Change in LS mean fasting plasma glucose from baseline to day 32: 32 days
[2] = tested on: patients with type 2 diabetes and CKD; test: Continuous glucose monitoring
In short: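 Double-blind, placebo-controlled, once-daily s.c. dosing titrated 50→100→200→300 μg over 32 days. Continuous glucose monitoring gave the percentage of time with interstitial glucose in the target range of 70-180 mg/dl (3.9-10 mmol/L) over a 7-day period, at baseline and in the final week of treatment. Change analysed by Wilcoxon rank-sum test, intent-to-treat population.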

[3] = tested on: patients with type 2 diabetes and CKD on insulin ≥20 units per day; test: Total daily insulin dose; conditions: participants on insulin ≥20 units per day; range –194, 20; placebo 0.0, p = .073
In short: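 Exploratory endpoint: change in total daily insulin dose from baseline to end of dosing, in participants on ≥20 units/day. Randomization was stratified by insulin dose (≥20 vs <20 units/day). Dosing was once-daily s.c., titrated 50-300 μg over 32 days, against placebo. Analysed by two-sample t-test with unequal variance and Satterthwaite approximation.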

[4] = tested on: patients with type 2 diabetes and CKD; test: Bodyweight; conditions: p < .001
In short: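 Randomized 1:1, double-blind; test compound or placebo given s.c. once daily each morning. Test compound dose titration: 50 μg for 4 days, 100 μg for 7 days, 200 μg for 7 days, then 300 μg for 14 days. Percentage and absolute change in bodyweight from baseline, intent-to-treat population. ANCOVA with treatment as fixed factor and baseline as covariate.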

[5] = tested on: patients with type 2 diabetes and CKD; test: UACR and eGFR
In short: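 Exploratory endpoints: change from baseline in mean urinary albumin-to-creatinine ratio (UACR) and eGFR. Dosing was randomized, double-blind, once-daily s.c., titrated 50-300 μg over 32 days, against placebo. Change in UACR was analysed by t-test with unequal variance. Continuous endpoints were analysed by ANCOVA with baseline as covariate, intent-to-treat population.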

[6] = tested on: patients with type 2 diabetes and CKD; test: Supine blood pressure and heart rate
In short: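 Vital signs, blood pressure and 24-h pulse rate were safety endpoints, taken as change from baseline. Randomized double-blind design: once-daily morning s.c. test compound titrated 50 μg (4 days), 100 μg (7 days), 200 μg (7 days), 300 μg (14 days), or placebo for 32 days. ANCOVA with baseline as covariate, as-treated population.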

[7] = tested on: patients with type 2 diabetes and CKD; test: Treatment-emergent adverse events
In short: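 Incidence of adverse events and serious adverse events during 32 days of once-daily s.c. dosing (titrated 50→100→200→300 μg) or placebo. Clinically significant hypoglycaemia was defined as capillary or venous plasma glucose <54 mg/dl (3.0 mmol/L). Safety analyses used the as-treated population with descriptive statistics.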

[8] = tested on: patients with type 2 diabetes and CKD; test: Clinical chemistry and eGFR percent change; conditions: baseline to day 32
Pharmacokinetics = conditions: repeat daily s.c. administration 50-300 μg; plasma
In short: (§1)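 Secondary endpoints of a 32-day trial: once-daily morning s.c. dosing titrated through 50 μg for 4 days, 100 μg for 7 days, 200 μg for 7 days and 300 μg for 14 days. Pharmacokinetic parameters and anti-drug antibody titre were summarized with descriptive statistics only.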

[9] = tested on: patients with type 2 diabetes and CKD; test: Immunogenicity; conditions: serum anti-drug antibody
In short: as §1

## cotadutide
[1]; placebo 0.03
  Change in LS mean fasting plasma glucose from baseline to day 32: 1.09 mmol/L
[1]; placebo +0.60, p = .089
  Change in LS mean fasting plasma glucose from baseline to day 32: –19.55 mg/dl
[1]; placebo +0.01%, p < .001
  Change in LS mean HbA1c from baseline to day 32: –0.65%
[2]; 100 μg dose period, placebo 48.57%
  Mean percentage of time within target range over a 7-day period: 75.82%
[2]; 200 μg dose period, placebo 54.99%
  Mean percentage of time within target range over a 7-day period: 78.69%
[2]; 300 μg dose period, placebo 40.66%
  Mean percentage of time within target range over a 7-day period: 78.18%
[2]; CGM, entire dosing period, placebo 0.66%, p = .010
  Time in clinically significant hypoglycaemia (glucose <54 mg/dl or <3.0 mmol/L): 2.01%
[2]; CGM, entire dosing period, placebo 2.73%, p = .061
  Time in hypoglycaemia (glucose <70 mg/dl or <3.9 mmol/L): 6.07%
[2]; CGM, entire dosing period, placebo 37.39%, p = .001
  Time in hyperglycaemia (glucose >180 mg/dl or 10 mmol/L): 10.50%
[3]
  Median absolute change in total daily insulin dose from baseline to day 32: –16.0 units per day
[4]; 90% CI –4.2, –2.62, placebo –0.13 kg
  LS mean change in absolute bodyweight from baseline to day 33: –3.41 kg
[4]; 90% CI –4.55, –2.83, placebo –0.21%
  LS mean percentage change in bodyweight from baseline to day 33: –3.69%
[5]; 90% CI –1.29, 3.62, placebo –1.10, p = .268
  LS mean change in eGFR: 1.17 ml/min/1.73 m^2
[5]; all participants, placebo 5.43%, not significant
  Change in LS mean UACR from baseline to day 33: –7.65%
[6]; placebo 3.14, p < .001
  Increase in LS mean heart rate from baseline to day 32: 14.13 beats per minute
[6]; placebo 3.40, p = .421
  Increase in LS mean supine diastolic blood pressure from baseline to day 32: 0.57 mmHg
[6]; placebo 8.69, p = .144
  Increase in LS mean supine systolic blood pressure from baseline to day 32: 1.44 mmHg
[7]; abstract, placebo 35.0%
  Mild/moderate adverse events, participants: 71.4%
[7]; n = 21, as-treated, placebo 13 (65.0)
  Treatment-emergent adverse event: Any: 20 (95.2) n (%)
[7]; n = 21, clinically significant, capillary or venous plasma glucose <54 mg/dl (3.0 mmol/L), placebo 1 (5.0)
  Treatment-emergent adverse event: Hypoglycaemia: 3 (14.3) n (%)
[7]; n = 21, placebo 0
  Treatment-emergent adverse event: Decreased appetite: 3 (14.3) n (%)
  Treatment-emergent adverse event: Diarrhoea: 5 (23.8) n (%)
  Treatment-emergent adverse event: Flatulence: 2 (9.5) n (%)
  Treatment-emergent adverse event: Leading to death (no. patients): 1 (4.8) n (%)
  Treatment-emergent adverse event: Serious related to cotadutide: 1 (4.8) n (%)
[7]; n = 21, placebo 1 (5.0)
  Treatment-emergent adverse event: Dizziness: 2 (9.5) n (%)
  Treatment-emergent adverse event: Dyspepsia: 5 (23.8) n (%)
  Treatment-emergent adverse event: Leading to study discontinuation (no. patients): 2 (9.5) n (%)
  Treatment-emergent adverse event: Vomiting: 6 (28.6) n (%)
[7]; n = 21, placebo 2 (10.0)
  Treatment-emergent adverse event: Headache: 2 (9.5) n (%)
  Treatment-emergent adverse event: Nasopharyngitis: 3 (14.3) n (%)
  Treatment-emergent adverse event: Serious (no. patients): 2 (9.5) n (%)
[7]; n = 21, placebo 4 (20.0)
  Treatment-emergent adverse event: Nausea: 9 (42.9) n (%)
[7]; n = 21, placebo 7 (35.0)
  Treatment-emergent adverse event: Any related to cotadutide: 15 (71.4) n (%)
[7]; whole study
  AEs of severe hypoglycaemia: no recorded AEs
[8]
  Trends or shifts from baseline in serum chemistry: no clinically meaningful trends or shifts
Pharmacokinetics
  Exposure at Ctrough with dose: linear increased exposure
[9]
  Treatment-boosted ADA response: No participants
